pIC50: −log10 of the molar value. Calls of active or inactive are those of the source. No cut-off for these calls is given here.
Key:
[1] = cells; format: functional, cell-based; details: Homo sapiens, A2780/DX, 72 h
[2] = test system: DU-145; assay: cells; format: functional, cell-based; details: Homo sapiens, DU-145, 72 h
[3] = test system: HepG2; assay: Antiproliferative activity against human HepG2 cells after 72 hrs by SRB assay; format: functional, cell-based; details: HepG2, 72 h
[4] = test system: NCI-H460; assay: cells; format: functional, cell-based; details: Homo sapiens, NCI-H460, 72 h
[5] = test system: HT-29; assay: Antiproliferative activity against human HT-29 cells after 72 hrs by SRB assay; format: functional, cell-based; details: HT-29, 72 h
[6] = test system: HeLa; assay: cells; format: functional, cell-based; details: Homo sapiens, 72 h
[7] = test system: CAPAN-1; assay: cells; format: functional, cell-based; details: Homo sapiens, CAPAN-1, 72 h
[8] = test system: A-431; assay: cells; format: functional, cell-based; details: Homo sapiens, A-431, 72 h
[9] = test system: A2780; assay: cells; format: functional, cell-based; details: Homo sapiens, A2780, 72 h
[10] = test system: DG-75; assay: cells; format: functional, cell-based; details: Homo sapiens, DG-75, 72 h
[11] = test system: MM473; assay: Cell cycle arrest in human MM473 cells assessed as accumulation at G2/M at 4 uM after 24 hrs by propidium iodide staining-based flow cytometric method (reference value: 15.7%); format: functional
[12] = test system: MM473; assay: Cell cycle arrest in human MM473 cells assessed as accumulation at S phase at 4 uM after 72 hrs by propidium iodide staining-based flow cytometric method (reference value: 15.1%); format: functional
[13] = Cell cycle arrest in human MM487 cells assessed as accumulation at G2/M at 0.3 uM after 24 hrs by propidium iodide staining-based flow cytometric method (reference value: 16.9%); format: functional
[14] = cells; format: functional, cell-based; details: Homo sapiens, 72 h
[15] = test system: MM473; assay: Induction of apoptosis in human MM473 cells at 4 uM after 24 hrs by propidium iodide staining-based flow cytometric method (reference value: 2.5%); format: functional
[16] = test system: MM473; assay: Cell cycle arrest in human MM473 cells assessed as accumulation at G0/G1 phase at 4 uM after 24 hrs by propidium iodide staining-based flow cytometric method (reference value: 54.5%); format: functional
[17] = Induction of apoptosis in human MM487 cells at 0.3 uM after 24 hrs by propidium iodide staining-based flow cytometric method (reference value: 0.5%); format: functional
[18] = test system: JeKo-1; assay: cells; format: functional, cell-based; details: Homo sapiens, JeKo-1, 72 h
[19] = Cell cycle arrest in human MM487 cells assessed as accumulation at G0/G1 phase at 0.3 uM after 72 hrs by propidium iodide staining-based flow cytometric method (reference value: 80%); format: functional
[20] = test system: MM473; assay: Cell cycle arrest in human MM473 cells assessed as accumulation at G0/G1 phase at 4 uM after 72 hrs by propidium iodide staining-based flow cytometric method (reference value: 80.2%); format: functional
[21] = test system: L-428; assay: cells; format: functional, cell-based; details: Homo sapiens, L-428, 72 h
[22] = Cell cycle arrest in human MM487 cells assessed as accumulation at S phase at 0.3 uM after 48 hrs by propidium iodide staining-based flow cytometric method (reference value: 13.7%); format: functional
[23] = Cell cycle arrest in human MM487 cells assessed as accumulation at G2/M phase at 0.3 uM after 72 hrs by propidium iodide staining-based flow cytometric method (reference value: 5.4%); format: functional
[24] = target: Histone deacetylase 1 (Homo sapiens, UniProt Q13547); assay: Inhibition of HDAC1 (unknown origin) using RHKK(Ac)AMC as substrate after 1 to 2 hrs by fluorescence assay
Histone deacetylase 1, sequence (Q13547 whole entry): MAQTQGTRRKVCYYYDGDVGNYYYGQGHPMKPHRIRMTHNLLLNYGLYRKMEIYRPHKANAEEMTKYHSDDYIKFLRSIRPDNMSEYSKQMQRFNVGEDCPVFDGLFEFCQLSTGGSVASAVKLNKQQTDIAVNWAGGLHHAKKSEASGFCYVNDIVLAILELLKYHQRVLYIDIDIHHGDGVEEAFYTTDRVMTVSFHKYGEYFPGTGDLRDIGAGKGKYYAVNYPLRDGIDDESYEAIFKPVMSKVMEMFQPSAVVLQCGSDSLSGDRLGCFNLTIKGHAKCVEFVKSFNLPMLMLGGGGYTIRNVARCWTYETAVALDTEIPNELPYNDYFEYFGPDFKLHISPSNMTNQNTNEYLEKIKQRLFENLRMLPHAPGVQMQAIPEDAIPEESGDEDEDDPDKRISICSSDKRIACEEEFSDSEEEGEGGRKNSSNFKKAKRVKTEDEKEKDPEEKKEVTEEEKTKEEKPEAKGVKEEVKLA

[25] = test system: MM473; assay: cells; format: functional, cell-based; details: Homo sapiens, MM473, 72 h
[26] = test system: OCI-Ly3; assay: cells; details: Homo sapiens, OCI-Ly3, 72 h
[27] = test system: MM473; assay: Induction of apoptosis in human MM473 cells at 4 uM after 72 hrs by propidium iodide staining-based flow cytometric method (reference value: 1.4%); format: functional
[28] = test system: U2932; assay: cells; format: functional, cell-based; details: Homo sapiens, U2932, 72 h
[29] = test system: MM473; assay: Cell cycle arrest in human MM473 cells assessed as accumulation at S phase at 4 uM after 48 hrs by propidium iodide staining-based flow cytometric method (reference value: 23.9%); format: functional
[30] = test system: KM-H2; assay: cells; details: Homo sapiens, KM-H2, 72 h
[31] = target: Polyamine deacetylase HDAC10 (Homo sapiens, UniProt Q969S8); assay: Inhibition of HDAC10 (unknown origin) using RHKK(Ac)AMC as substrate after 1 to 2 hrs by fluorescence assay
Polyamine deacetylase HDAC10, sequence (Q969S8 whole entry): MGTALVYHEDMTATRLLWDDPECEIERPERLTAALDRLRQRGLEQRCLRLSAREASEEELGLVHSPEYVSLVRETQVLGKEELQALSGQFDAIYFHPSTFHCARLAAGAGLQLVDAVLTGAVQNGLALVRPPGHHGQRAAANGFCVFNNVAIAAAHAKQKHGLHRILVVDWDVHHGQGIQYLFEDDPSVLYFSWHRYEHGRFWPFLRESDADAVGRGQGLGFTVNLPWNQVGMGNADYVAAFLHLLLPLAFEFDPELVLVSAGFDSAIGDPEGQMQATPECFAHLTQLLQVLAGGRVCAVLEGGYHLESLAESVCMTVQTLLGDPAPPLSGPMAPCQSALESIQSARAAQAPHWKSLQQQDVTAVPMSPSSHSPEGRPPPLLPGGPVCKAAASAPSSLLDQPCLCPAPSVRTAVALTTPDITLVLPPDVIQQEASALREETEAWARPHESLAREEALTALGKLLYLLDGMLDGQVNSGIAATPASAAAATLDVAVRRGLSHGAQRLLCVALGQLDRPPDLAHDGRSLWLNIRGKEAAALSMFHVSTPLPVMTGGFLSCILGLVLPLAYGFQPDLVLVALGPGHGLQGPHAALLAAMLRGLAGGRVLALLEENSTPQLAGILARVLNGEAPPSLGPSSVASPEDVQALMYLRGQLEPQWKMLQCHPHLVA

[32] = Cell cycle arrest in human MM487 cells assessed as accumulation at G2/M phase at 0.3 uM after 48 hrs by propidium iodide staining-based flow cytometric method (reference value: 12.5%); format: functional
[33] = Cell cycle arrest in human MM487 cells assessed as accumulation at G0/G1 phase at 0.3 uM after 48 hrs by propidium iodide staining-based flow cytometric method (reference value: 73.8%); format: functional
[34] = test system: MM473; assay: Induction of apoptosis in human MM473 cells at 4 uM after 48 hrs by propidium iodide staining-based flow cytometric method (reference value: […]); format: functional
[35] = target: Histone deacetylase (HDAC1 and HDAC2) (Homo sapiens) (UniProt Q13547+Q92769); assay: Inhibition of HDAC1/2 in human MM473 cells assessed as increase in hyperacetylation of nuclear histone H4 at 0.2 to 0.5 uM after 24 hrs by Western blot method; format: cell-based
Histone deacetylase (HDAC1 and HDAC2) (Homo sapiens), sequence (Q13547 whole entry, looked up): as the sequence (Q13547 whole entry) above
Histone deacetylase (HDAC1 and HDAC2) (Homo sapiens), sequence (Q92769 whole entry, looked up): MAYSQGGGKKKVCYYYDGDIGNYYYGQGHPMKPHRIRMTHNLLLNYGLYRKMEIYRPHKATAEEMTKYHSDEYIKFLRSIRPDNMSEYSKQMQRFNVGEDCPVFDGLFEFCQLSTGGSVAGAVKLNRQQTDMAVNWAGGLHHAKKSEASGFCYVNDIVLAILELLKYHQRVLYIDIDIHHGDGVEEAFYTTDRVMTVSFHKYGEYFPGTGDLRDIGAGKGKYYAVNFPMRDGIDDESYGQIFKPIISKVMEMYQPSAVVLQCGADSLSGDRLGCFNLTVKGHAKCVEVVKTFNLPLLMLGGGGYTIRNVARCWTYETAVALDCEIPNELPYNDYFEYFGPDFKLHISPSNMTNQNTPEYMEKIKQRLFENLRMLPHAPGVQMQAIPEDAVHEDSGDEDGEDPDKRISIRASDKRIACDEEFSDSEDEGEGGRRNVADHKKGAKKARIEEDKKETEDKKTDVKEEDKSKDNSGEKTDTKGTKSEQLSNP
Summary of the method: (§1)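 MM473 cells treated 24 h (0.2 and 0.5 µM), lysed in NP-40 or RIPA with protease/phosphatase inhibitors; 40 µg protein run on SDS-PAGE, transferred to nitrocellulose, blocked in 5% milk/TBST, probed overnight for acetyl-H4, H4, acetyl-tubulin and α-tubulin, HRP secondaries, ECL chemiluminescence; band density normalised to α-tubulin.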

[36] = Cell cycle arrest in human MM487 cells assessed as accumulation at G0/G1 phase at 0.3 uM after 24 hrs by propidium iodide staining-based flow cytometric method (reference value: 57.9%); format: functional
[37] = cells; format: functional, cell-based; details: Homo sapiens, MINO, 72 h
[38] = test system: MM473; assay: Cell cycle arrest in human MM473 cells assessed as accumulation at G2/M phase at 4 uM after 72 hrs by propidium iodide staining-based flow cytometric method (reference value: 4.6%); format: functional
[39] = test system: MM473; assay: Cell cycle arrest in human MM473 cells assessed as accumulation at S phase at 4 uM after 24 hrs by propidium iodide staining-based flow cytometric method (reference value: 29.8%); format: functional
[40] = cells; format: functional, cell-based; details: Homo sapiens, 72 h; remark: listed apart in the source
[41] = target: Protein deacetylase HDAC6 (Homo sapiens) (UniProt Q9UBN7); assay: Inhibition of HDAC6 in human MM473 cells assessed as increase in hyperacetylation of cytoplasmic alpha-tubulin at 0.2 to 0.5 uM after 24 hrs by Western blot method; format: cell-based
Protein deacetylase HDAC6 (Homo sapiens), sequence (Q9UBN7 whole entry): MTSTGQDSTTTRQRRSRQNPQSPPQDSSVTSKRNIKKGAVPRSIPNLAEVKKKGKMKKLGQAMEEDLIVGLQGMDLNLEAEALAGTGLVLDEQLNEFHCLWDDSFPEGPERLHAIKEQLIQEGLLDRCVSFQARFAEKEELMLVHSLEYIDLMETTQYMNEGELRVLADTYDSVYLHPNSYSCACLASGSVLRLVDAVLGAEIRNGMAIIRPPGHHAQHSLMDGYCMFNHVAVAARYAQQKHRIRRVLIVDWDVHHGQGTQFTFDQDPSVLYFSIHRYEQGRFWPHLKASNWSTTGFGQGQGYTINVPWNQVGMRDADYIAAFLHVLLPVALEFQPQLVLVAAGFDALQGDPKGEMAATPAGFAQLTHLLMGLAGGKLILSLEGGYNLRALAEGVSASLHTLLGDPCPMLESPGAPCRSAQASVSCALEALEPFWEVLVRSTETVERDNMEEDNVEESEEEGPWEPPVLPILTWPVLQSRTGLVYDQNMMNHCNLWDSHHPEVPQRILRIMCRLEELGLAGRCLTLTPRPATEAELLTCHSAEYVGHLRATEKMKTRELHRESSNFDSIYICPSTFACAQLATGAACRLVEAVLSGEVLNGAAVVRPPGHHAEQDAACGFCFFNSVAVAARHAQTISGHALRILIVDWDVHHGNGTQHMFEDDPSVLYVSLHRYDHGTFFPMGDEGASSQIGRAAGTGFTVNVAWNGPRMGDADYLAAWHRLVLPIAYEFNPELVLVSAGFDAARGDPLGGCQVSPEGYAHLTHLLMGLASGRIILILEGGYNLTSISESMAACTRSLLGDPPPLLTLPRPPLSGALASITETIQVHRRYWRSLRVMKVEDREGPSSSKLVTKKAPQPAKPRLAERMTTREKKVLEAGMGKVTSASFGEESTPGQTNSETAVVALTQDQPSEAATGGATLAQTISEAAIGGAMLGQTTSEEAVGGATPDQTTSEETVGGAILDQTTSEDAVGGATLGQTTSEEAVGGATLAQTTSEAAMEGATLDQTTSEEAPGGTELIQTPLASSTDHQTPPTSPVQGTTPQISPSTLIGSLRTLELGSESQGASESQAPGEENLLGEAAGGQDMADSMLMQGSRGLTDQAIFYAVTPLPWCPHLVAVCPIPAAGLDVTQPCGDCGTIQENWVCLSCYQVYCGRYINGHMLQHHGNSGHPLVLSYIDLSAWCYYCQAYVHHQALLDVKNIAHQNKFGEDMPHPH
Summary of the method: as §1

[42] = Induction of apoptosis in human MM487 cells at 0.3 uM after 48 hrs by propidium iodide staining-based flow cytometric method (reference value: 0.3%); format: functional
[43] = Induction of apoptosis in human MM487 cells at 0.3 uM after 72 hrs by propidium iodide staining-based flow cytometric method (reference value: 0.6%); format: functional
[44] = test system: Mus musculus; assay: Toxicity in CD1 nude mouse xenografted with human MM473 cells assessed as body weight loss at 90 mg/kg, iv administered every 4 days per week for 3 weeks measured during compound dosing and on day 40 post last dose; format: organism-based; details: in vivo
Summary of the method: (§2)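 MM473 mesothelioma cells (F-10, 10% FBS, G418; mycoplasma-checked, >95% viable) injected intrapleurally, 1x10⁶ in 200 µl M199 per CD-1 nude mouse. Treatment i.v. from day 15 when tumours were growing, in 10% 1:1 ethanol–Cremophor in saline, q4dx3w; vehicle control. Tumour burden followed weekly by IVIS bioluminescence after i.p. D-luciferin (100 µL/10 g), as average radiance; body weight recorded.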

[45] = test system: MM473; assay: Cell cycle arrest in human MM473 cells assessed as accumulation at G0/G1 phase at 4 uM after 48 hrs by propidium iodide staining-based flow cytometric method (reference value: 71.8%); format: functional
[46] = test system: MM473; assay: Cell cycle arrest in human MM473 cells assessed as accumulation at G2/M phase at 4 uM after 48 hrs by propidium iodide staining-based flow cytometric method (reference value: 4.3%); format: functional
[47] = test system: MM473; assay: Antitumor activity against human MM473 cells xenografted in CD1 nude mouse assessed as inhibition of tumor volume at 90 mg/kg, iv administered every 4 days per week for 3 weeks measured 10 days post last dose by luciferase reporter assay relative to vehicle-treated control; format: functional
Summary of the method: as §2

[48] = test system: NB-4; assay: cells; format: functional, cell-based; details: Homo sapiens, NB-4, 72 h
[49] = target: Protein deacetylase HDAC6 (Homo sapiens, UniProt Q9UBN7); assay: Inhibition of HDAC6 (unknown origin) using RHKK(Ac)AMC as substrate after 1 to 2 hrs by fluorescence assay
Protein deacetylase HDAC6, sequence (Q9UBN7 whole entry): as above

[50] = Cell cycle arrest in human MM487 cells assessed as accumulation at S phase at 0.3 uM after 24 hrs by propidium iodide staining-based flow cytometric method (reference value: 25.2%); format: functional
[51] = target: Histone deacetylase 2 (Homo sapiens, UniProt Q92769); assay: Inhibition of HDAC2 (unknown origin) using RHKK(Ac)AMC as substrate after 1 to 2 hrs by fluorescence assay
Histone deacetylase 2, sequence (Q92769 whole entry): as the sequence (Q92769 whole entry, looked up) above

[52] = Cell cycle arrest in human MM487 cells assessed as accumulation at S phase at 0.3 uM after 72 hrs by propidium iodide staining-based flow cytometric method (reference value: 14.6%); format: functional
[53] = cells; format: functional, cell-based; details: Homo sapiens, MM487, 72 h
[54] = target: Histone deacetylase 4 (Homo sapiens, UniProt P56524); assay: Inhibition of HDAC4 (unknown origin) using fluorogenic substrate after 1 to 2 hrs by fluorescence assay
Histone deacetylase 4, sequence (P56524 whole entry): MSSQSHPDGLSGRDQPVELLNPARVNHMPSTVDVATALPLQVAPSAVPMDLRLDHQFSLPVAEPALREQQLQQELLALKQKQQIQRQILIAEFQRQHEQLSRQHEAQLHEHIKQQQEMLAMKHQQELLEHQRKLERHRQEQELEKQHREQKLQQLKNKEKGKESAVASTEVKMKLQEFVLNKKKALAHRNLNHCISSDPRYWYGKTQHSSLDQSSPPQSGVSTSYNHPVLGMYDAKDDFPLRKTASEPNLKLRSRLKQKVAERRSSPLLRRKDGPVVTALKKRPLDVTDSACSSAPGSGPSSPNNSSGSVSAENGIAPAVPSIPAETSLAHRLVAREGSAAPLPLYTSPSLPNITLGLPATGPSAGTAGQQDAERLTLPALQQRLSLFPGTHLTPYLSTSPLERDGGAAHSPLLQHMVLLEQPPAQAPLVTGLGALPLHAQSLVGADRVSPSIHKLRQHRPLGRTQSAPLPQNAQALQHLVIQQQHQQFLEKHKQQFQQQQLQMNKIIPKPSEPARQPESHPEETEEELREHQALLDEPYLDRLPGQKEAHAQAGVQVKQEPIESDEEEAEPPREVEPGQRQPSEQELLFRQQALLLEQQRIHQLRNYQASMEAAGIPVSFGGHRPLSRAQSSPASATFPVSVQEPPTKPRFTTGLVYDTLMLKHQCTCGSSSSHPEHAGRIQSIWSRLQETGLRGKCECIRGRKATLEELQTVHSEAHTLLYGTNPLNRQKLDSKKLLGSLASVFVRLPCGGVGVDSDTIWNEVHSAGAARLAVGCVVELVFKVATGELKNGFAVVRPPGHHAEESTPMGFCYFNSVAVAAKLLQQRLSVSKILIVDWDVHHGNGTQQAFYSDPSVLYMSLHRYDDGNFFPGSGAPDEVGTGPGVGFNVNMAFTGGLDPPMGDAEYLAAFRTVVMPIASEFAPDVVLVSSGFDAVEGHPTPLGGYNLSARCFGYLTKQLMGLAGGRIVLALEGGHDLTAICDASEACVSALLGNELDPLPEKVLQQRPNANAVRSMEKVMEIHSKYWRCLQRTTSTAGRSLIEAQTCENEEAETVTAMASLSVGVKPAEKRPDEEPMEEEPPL
Summary of the method: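 Purified HDAC4 preincubated with compound (10 concentrations from 10 µM, triplicate, final 1% DMSO) in 50 mM Tris-HCl pH 8.0, 137 mM NaCl, 2.7 mM KCl, 1 mM MgCl2, 1 mg/ml BSA. Class 2a trifluoroacetyl-lysine fluorogenic substrate added and incubated 1–2 h at 30 °C. Developer with TMP269 stops the reaction; fluorescence read at ex 360/em 460 at plateau. Activity is relative to DMSO, and IC50 comes from a sigmoidal fit.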

Compound CC[C@@]1(O)C(=O)OCc2c1cc1n(c2=O)Cc2c-1nc1ccccc1c2/C=N/OCCCCCC(=O)NCCSSCCNC(=O)/C(Cc1ccc(O)cc1)=N\O has a pIC50 [1] of 5.80, a pIC50 [2] of 6.72 and a pIC50 [3] of 6.21. The pIC50 [4] was 6.66, the pIC50 [5] was 6.34 and the pIC50 [6] was 6.24. The pIC50 [7] was 7.12, the pIC50 [8] was 6.51 and the pIC50 [9] was 6.54.

CC[C@@]1(O)C(=O)OCc2c1cc1n(c2=O)Cc2c-1nc1ccccc1c2/C=N/OCCCCCC(=O)NCCSSCCNC(=O)/C(Cc1ccc(O)c(Br)c1)=N\O showed a pIC50 [10] of 5.08, an Activity [11] of 13.1% and an Activity [12] of 79.3%. For the same compound, the Activity [13] was 1.8%, the pIC50 [14] was 6.52 and the Activity [15] was 3.8%. It also gave an Activity [16] of 28%, an Activity [17] of 2.6% and a pIC50 [1] of 6.08. It also gave a pIC50 [18] of 7.22, an Activity [19] of 19.6% and a pIC50 [2] of 6.96. The pIC50 [3] was 6.12, the Activity [20] was 6.2% and the pIC50 [21] was 6.22. It also gave an Activity [22] of 67.8%, an Activity [23] of 21.2% and a pIC50 [4] of 6.77. For the same compound, the pIC50 [5] was 6.18, the pIC50 [24] was 6.82 and the pIC50 [25] was 5.72. The pIC50 [26] was 7.00, the pIC50 [6] was 6.33 and the Activity [27] was 11%. For the same compound, the pIC50 [28] was 6.96, the Activity [29] was 83.5% and the pIC50 [30] was 6.55. It also gave a pIC50 [7] of 7.30, a pIC50 [31] of 8.12 and an Activity [32] of 15.7%. The Activity [33] was 16.5%, the Activity [34] was 9.9% and the inhibition [35] was “Active”. For the same compound, the Activity [36] was 20.6%, the pIC50 [37] was 7.46 and the Activity [38] was 14.5%. The Activity [39] was 58.97%, the pIC50 [40] was 5.40 and the inhibition [41] was “inactive”. The pIC50 [8] was 6.74, the Activity [42] was 13.1% and the Activity [43] was 25.4%. For the same compound, the Activity [44] was “Non-Toxic”, the Activity [45] was 4.5% and the Activity [46] was 12%. It also gave an inhibition in vivo at 90 mg/kg [47] of 78%, a pIC50 [48] of 7.33 and a pIC50 [49] of 6.15. It also gave an Activity [50] of 77.62%, a pIC50 [51] of 6.49 and a pIC50 [9] of 6.66. The Activity [52] was 59.2%, the pIC50 [53] was 6.89 and the IC50 [54] was “Not Active”.

Source: ChEMBL document CHEMBL4251569, “Camptothecin-psammaplin A hybrids as topoisomerase I and HDAC dual-action inhibitors” (Eur J Med Chem, 2018)
